One assay relates to HCT-116. Nature of the assay: Cytotoxicity against human HCT116 cells assessed as reduction in cell viability after 72 hrs by MTT assay. The class given is functional, cell-based. An outline of the steps:
(§1)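 Cells seeded in 96-well plates and incubated overnight at 37 °C. Treated with a range of concentrations (∼35 to 0.1 μM) for ∼72 h at 37 °C. Viability read by MTT assay. EC50 estimated from the dose-response curves.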

A further assay deals with A549. The assay can be described thus: Cytotoxicity against human A549 cells assessed as reduction in cell viability after 72 hrs by MTT assay. The class given is functional, cell-based. In outline: as §1

Molecules are shown by their SMILES. pEC50: −log10 of the molar value. Starred links: 1 amine or outer side, 2 acyl side, 3 side chain; linkers in the order of their positions; H or OH if unused. Positions of bridges follow the written chain, without caps; N, C: chain ends. Non-standard residues stand in square brackets, D forms with d. Residues, ends and D or L forms follow the SMILES beside them. Adda = CO[C@@H](Cc1ccccc1)[C@@H](C)/C=C(C)/C=C/[C@H](N[*:1])[C@H](C)C(=O)[*:2]; dAsp(3S-Me) = C[C@H](C(=O)[*:3])[C@@H](N[*:1])C(=O)[*:2]; d(γGlu) = O=C(O)[C@@H](CCC(=O)[*:2])N[*:1]; NMeDha = C=C(NC)C(=O)O Where only a bound is given, the exact number is not on record here.

The pEC50 is the negative decadic logarithm of the EC50, by convention in mol/L. Take `C=C1C(=O)N[C@H](C)C(=O)N[C@@H](CCc2ccc(O)cc2)C(=O)N[C@@H](C(=O)O)[C@H](C)C(=O)N[C@@H](CCCc2ccc(O)cc2)C(=O)N[C@@H](/C=C/C(C)=C/[C@H](C)[C@H](Cc2ccccc2)OC)[C@H](C)C(=O)N[C@@H](C(=O)O)CCC(=O)N1C`: in the assay with HCT-116, the Activity entry was “Dose-dependent effect” and the pEC50 was 5.48. In the assay on A549, the Activity result was “Dose-dependent effect” and the pEC50 was 6.44.

As to `C=C1C(=O)N[C@H](C)C(=O)N[C@@H](CCCc2ccc(O)cc2)C(=O)N[C@@H](C(=O)O)[C@H](C)C(=O)N[C@@H](CCCNC(=N)N)C(=O)N[C@@H](/C=C/C(C)=C/[C@H](C)[C@H](Cc2ccccc2)OC)[C@H](C)C(=O)N[C@@H](C(=O)O)CCC(=O)N1C`, the pEC50 in the assay with HCT-116 is under 4.46; in the assay with A549, 4.74.

For `C=C1C(=O)N[C@H](CC(C)C)C(=O)N[C@@H](CC(C)C)C(=O)N[C@@H](C(=O)O)[C@H](C)C(=O)N[C@@H](Cc2ccc(O)cc2)C(=O)N[C@@H](/C=C/C(C)=C/[C@H](C)[C@H](Cc2ccccc2)OC)[C@H](C)C(=O)N[C@@H](C(=O)O)CCC(=O)N1C` (Y[Adda][d(γGlu)][NMeDha][dL]L[dAsp(3S-Me)]-OH; lactam N-7), the Activity entry with HCT-116 and with A549 was “Dose-dependent effect” throughout. Also, the figures for the pEC50 in the assay with HCT-116 and with A549 were 4.96 and 5.89, respectively.

As to `C=C1C(=O)N[C@H](C)C(=O)N[C@@H](CC(C)C)C(=O)N[C@@H](C(=O)O)[C@H](C)C(=O)N[C@@H](CCCNC(=N)N)C(=O)N[C@@H](/C=C/C(C)=C/[C@H](C)[C@H](Cc2ccccc2)OC)[C@H](C)C(=O)N[C@@H](C(=O)O)CCC(=O)N1C` [MICROCYSTIN-LR] (R[Adda][d(γGlu)][NMeDha][dA]L[dAsp(3S-Me)]-OH; lactam N-7), the pEC50 in the assay on HCT-116 is 4.46; in the assay with A549, under 4.46.

Values taken from ChEMBL document CHEMBL4145606, “Microcystins Containing Doubly Homologated Tyrosine Residues from a Microcystis aeruginosa Bloom: Structures and Cytotoxicity” (J Nat Prod, 2018).
